Measured values pooled from the literature.
Target: LIM domain kinase 1 (LIMK1, Homo sapiens, UniProt P53667)

| SMILES | read-out | action | method | tested at | endpoint | value |
| --- | --- | --- | --- | --- | --- | --- |
| CC(C)(C)c1nc2c(s1)c1nc(N)ncc1c1ccc(NS(=O)(=O)c3c(F)cccc3F)c(F)c12 | enzyme activity | inhibitor | radiometric | 1 µM | remaining activity | 100% |
| CCN(CC)CCNC(=O)c1c(C)[nH]c(/C=C2\C(=O)Nc3ccc(F)cc32)c1C | enzyme activity | inhibitor | – | 0.3 µM | inhibition | -9% |
| COc1cc(Cl)c(C(=O)N[C@@H](CN[C@H]2CC[C@@H](N)CC2)Cc2ccc(C#N)cc2)cc1-c1ccc(CN[C@H](C)c2ccc(C)cc2)o1 | enzyme activity | inhibitor | – | 1 µM | remaining activity | 100% |
| CNC(=O)c1cc(Oc2ccc(NC(=O)Nc3ccc(Cl)c(C(F)(F)F)c3)cc2)ccn1 | enzyme activity | inhibitor | – | 10 µM | inhibition | 89% |
| CSc1cccnc1N1CCN(Cc2nc3ccccc3[nH]2)CC1 | cell-free assay | – | competition with immobilised ligand | 1 µM | remaining binding | 100% |
| Cc1cc(NC(=O)c2cccc3cc(-c4cccc5[nH]nc(N)c45)ccc23)ccc1F | enzyme activity | inhibitor | – | 0.1 µM | activity vs control | 90% |
| Cc1ccc(C(=O)Nc2ccc(CN3CCN(C)CC3)c(C(F)(F)F)c2)cc1C#Cc1cnc2cccnn12 | enzyme activity | inhibitor | – | 23.5 nM | remaining activity | 99% |
| Cn1cnc(Br)c1C1=CN(c2ncnc3[nH]cnc23)CCS1 | enzyme activity | inhibitor | radiometric | 2 µM | inhibition | 82.8% |
| CN(C)CC#Cc1ccc(OCCCc2sc(N3CCc4cccc(C(=O)Nc5nc6ccccc6s5)c4C3)nc2C(=O)O)c(F)c1 | cell-free assay | – | competition with immobilised ligand | 1 µM | remaining binding | 97% |
| O=C(Nc1cnn(-c2csc(C(=O)NC3COC3)c2)c1)Nc1ccccc1Cl | enzyme activity | inhibitor | – | 5 µM | remaining activity | 96.2% |
| O=C1NC(=O)c2cc(Nc3ccc(F)cc3)c(Nc3ccc(F)cc3)cc21 | cell-free assay | – | – | 0.5 µM | remaining signal | 95.9% |
| O=C(Nc1cccnn1)N1CC(C/C=C/c2cncc(Oc3ccc(C(F)(F)F)cn3)n2)C1 | cell-free assay | – | competition with immobilised ligand | 1 µM | remaining binding | 88% |
| Oc1ccc(-c2nc(-c3ccncc3)c(-c3ccc(F)cc3)[nH]2)cc1 | cell-free assay | – | – | 0.5 µM | remaining signal | 91.4% |
| CC(C)(O)[C@H]1CC[C@H](Nc2ccc3ncc(-c4cccc(C(F)(F)F)c4)n3n2)CC1 | enzyme activity | inhibitor | – | 1 µM | remaining activity | 76.3% |
| CN([C@@H]1CCc2c(CC(=O)O)c3ccccc3n2C1)S(=O)(=O)c1ccc(F)cc1 | cell-free assay | – | competition with immobilised ligand | 1 µM | remaining binding | 100% |
| CCN(CC)c1ccc(C2=NNC(=O)CC2C)cc1[N+](=O)[O-] (centres unmarked) | enzyme activity | inhibitor | – | 10 µM | remaining activity | 93% |
| CCCOc1ccc([C@@H]2[C@@H](C(=O)O)[C@H](c3ccc4c(c3)OCO4)CN2CC(=O)Nc2c(CC)cccc2CC)cc1 | cell-free assay | – | competition with immobilised ligand | 1 µM | remaining binding | 90% |
| N#CCCc1ccc2c(c1)-c1[nH]c3ccc([N+](=O)[O-])cc3c1CC(=O)N2 | cell-free assay | – | – | 0.5 µM | remaining signal | 99.9% |
| CC(=O)c1c(NS(C)(=O)=O)c2cc(-c3ccc(Cl)cc3)c(-c3ccc(Cl)cc3Cl)nc2n(C)c1=O | cell-free assay | – | competition with immobilised ligand | 1 µM | remaining binding | 88% |
| Cc1cnc(NC2CCOCC2)nc1-n1cnc(C(=O)NC(CN)c2cc(F)cc(Cl)c2)c1 (centres unmarked) | enzyme activity | inhibitor | radiometric | 1 µM | remaining activity | 64% |
